Reference: ChEMBL document CHEMBL1139504, “Discovery of the first potent, selective 5-hydroxytryptamine1D receptor antagonist” (J Med Chem, 2005)

Experiments:
[1] = molecular target: T1, 5-hydroxytryptamine receptor 1D (Homo sapiens, UniProt P28221); test: Displacement of [3H]5-HT from human 5-hydroxytryptamine 1D receptor expressed in CHO cells; format: cell-based
Procedure, shortened: (§1)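 Radioligand displacement binding on membranes of cloned human receptors. Each determination lies within 0.3 log units of the mean.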

[2] = molecular target: T2, 5-hydroxytryptamine receptor 1A (Homo sapiens, UniProt P08908); test: Displacement of [3H]WAY-100635 from human 5-hydroxytryptamine 1A receptor expressed in CHO cells; format: cell-based; procedure, shortened: as §1
T2 sequence (P08908 whole entry): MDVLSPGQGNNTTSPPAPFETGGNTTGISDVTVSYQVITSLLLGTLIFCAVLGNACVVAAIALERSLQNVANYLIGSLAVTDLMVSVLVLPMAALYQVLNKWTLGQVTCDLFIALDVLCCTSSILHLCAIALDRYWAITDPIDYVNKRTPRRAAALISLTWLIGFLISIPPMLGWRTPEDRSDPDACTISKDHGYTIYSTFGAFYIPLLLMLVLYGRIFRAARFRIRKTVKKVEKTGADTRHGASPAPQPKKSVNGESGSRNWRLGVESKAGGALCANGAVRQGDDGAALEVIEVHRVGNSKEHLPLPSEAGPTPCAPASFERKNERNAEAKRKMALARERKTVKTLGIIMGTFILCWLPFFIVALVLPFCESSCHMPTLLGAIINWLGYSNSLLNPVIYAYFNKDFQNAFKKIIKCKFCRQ

[3] = molecular target: T3, 5-hydroxytryptamine receptor 1B (Homo sapiens, UniProt P28222); test: Displacement of [3H]5-HT from human 5-hydroxytryptamine 1B receptor expressed in CHO cells; format: cell-based; procedure, shortened: as §1
T3 sequence (P28222 whole entry): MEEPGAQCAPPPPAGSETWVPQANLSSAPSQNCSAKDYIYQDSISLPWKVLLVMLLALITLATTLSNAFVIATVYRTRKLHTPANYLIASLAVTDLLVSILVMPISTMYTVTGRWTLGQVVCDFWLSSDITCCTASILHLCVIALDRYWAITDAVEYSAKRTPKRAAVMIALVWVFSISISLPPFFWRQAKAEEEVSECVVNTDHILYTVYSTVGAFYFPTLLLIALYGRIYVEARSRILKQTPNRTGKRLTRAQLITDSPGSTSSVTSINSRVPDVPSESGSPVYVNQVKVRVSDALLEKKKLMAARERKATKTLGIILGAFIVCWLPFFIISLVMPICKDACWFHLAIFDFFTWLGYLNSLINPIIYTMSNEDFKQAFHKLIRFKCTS

[4] = molecular target: Serotonin 1 receptors; 5-HT1B & 5-HT1D (Homo sapiens) (UniProt P28222+P28221); test: Selectivity for human 5-hydroxytryptamine 1D receptor over 5-hydroxytryptamine 1B receptor; format: protein assay
[5] = molecular target: Sodium-dependent serotonin transporter (Rattus norvegicus, UniProt P31652); test: Inhibition of [3H]5-HT binding to serotonin transporter in rat cortical synaptosomes; format: subcellular, Brain
Sodium-dependent serotonin transporter, sequence (P31652 whole entry): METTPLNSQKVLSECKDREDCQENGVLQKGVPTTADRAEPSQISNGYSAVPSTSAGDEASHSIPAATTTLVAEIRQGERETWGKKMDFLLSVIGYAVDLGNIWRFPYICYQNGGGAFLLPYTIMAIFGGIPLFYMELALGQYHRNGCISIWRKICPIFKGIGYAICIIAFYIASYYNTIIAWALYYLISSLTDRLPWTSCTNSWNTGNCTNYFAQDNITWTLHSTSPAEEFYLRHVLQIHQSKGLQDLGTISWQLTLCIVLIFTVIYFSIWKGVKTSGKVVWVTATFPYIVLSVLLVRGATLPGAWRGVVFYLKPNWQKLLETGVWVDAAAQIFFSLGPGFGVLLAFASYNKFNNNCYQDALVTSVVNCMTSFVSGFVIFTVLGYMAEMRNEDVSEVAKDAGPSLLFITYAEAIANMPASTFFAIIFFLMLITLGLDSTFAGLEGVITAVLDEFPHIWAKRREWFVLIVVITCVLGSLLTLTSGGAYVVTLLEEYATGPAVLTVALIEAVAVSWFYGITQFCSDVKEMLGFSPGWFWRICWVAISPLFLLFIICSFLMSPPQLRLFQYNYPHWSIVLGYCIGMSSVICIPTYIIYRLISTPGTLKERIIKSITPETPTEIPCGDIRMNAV
Procedure, shortened: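 Radioligand binding to serotonin transporter in rat cortical synaptosomes. Each determination lies within 0.3 log units of the mean.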

[6] = molecular target: T4, 5-hydroxytryptamine receptor 1F (Homo sapiens, UniProt P30939); test: Binding affinity for human 5-hydroxytryptamine 1F receptor
T4 sequence (P30939 whole entry): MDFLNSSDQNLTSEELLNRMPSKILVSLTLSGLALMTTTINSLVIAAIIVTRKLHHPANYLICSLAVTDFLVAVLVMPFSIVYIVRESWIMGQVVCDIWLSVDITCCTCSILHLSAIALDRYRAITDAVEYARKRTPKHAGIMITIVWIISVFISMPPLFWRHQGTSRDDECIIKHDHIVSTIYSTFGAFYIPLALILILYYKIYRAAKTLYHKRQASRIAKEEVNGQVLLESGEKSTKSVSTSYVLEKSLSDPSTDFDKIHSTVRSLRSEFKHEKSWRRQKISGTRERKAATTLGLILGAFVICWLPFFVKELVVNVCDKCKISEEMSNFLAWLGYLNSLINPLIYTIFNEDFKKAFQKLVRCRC

[7] = molecular target: 5-hydroxytryptamine receptor 5A (Homo sapiens, UniProt P47898); test: Binding affinity for human 5-hydroxytryptamine 5A receptor
5-hydroxytryptamine receptor 5A, sequence (P47898 whole entry): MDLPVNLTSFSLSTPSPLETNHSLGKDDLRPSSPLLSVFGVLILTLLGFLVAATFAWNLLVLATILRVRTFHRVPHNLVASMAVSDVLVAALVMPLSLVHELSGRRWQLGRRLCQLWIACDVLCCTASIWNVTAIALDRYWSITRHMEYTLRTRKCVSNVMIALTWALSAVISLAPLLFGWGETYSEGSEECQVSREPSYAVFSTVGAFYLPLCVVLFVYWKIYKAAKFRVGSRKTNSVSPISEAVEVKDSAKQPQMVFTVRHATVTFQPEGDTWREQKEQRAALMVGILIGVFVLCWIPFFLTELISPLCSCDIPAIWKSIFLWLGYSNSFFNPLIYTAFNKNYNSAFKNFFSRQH
Procedure, shortened: (§2)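 Radioligand displacement binding on cloned human receptors. Each determination lies within 0.3 log units of the mean.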

[8] = molecular target: 5-hydroxytryptamine receptor 2A (Homo sapiens, UniProt P28223); test: Binding affinity for human 5-hydroxytryptamine 2A receptor; procedure, shortened: as §2
5-hydroxytryptamine receptor 2A, sequence (P28223 whole entry): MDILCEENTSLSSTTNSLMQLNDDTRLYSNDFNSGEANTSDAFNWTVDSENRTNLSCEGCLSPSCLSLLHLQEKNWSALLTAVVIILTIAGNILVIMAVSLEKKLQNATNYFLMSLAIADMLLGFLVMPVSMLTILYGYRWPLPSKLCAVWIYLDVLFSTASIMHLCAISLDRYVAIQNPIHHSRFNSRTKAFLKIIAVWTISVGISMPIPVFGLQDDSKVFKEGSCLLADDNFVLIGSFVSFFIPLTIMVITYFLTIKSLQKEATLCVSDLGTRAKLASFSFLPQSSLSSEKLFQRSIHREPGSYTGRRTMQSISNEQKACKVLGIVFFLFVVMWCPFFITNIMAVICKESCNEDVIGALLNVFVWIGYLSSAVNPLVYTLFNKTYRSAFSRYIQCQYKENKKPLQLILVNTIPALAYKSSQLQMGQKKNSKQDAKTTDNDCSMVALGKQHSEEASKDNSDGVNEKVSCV

[9] = molecular target: Beta-2 adrenergic receptor (Homo sapiens, UniProt P07550); test: Binding affinity for human beta-2 adrenergic receptor
[10] = molecular target: 5-hydroxytryptamine receptor 6 (Homo sapiens, UniProt P50406); test: Binding affinity for human 5-hydroxytryptamine 6 receptor
5-hydroxytryptamine receptor 6, sequence (P50406 whole entry): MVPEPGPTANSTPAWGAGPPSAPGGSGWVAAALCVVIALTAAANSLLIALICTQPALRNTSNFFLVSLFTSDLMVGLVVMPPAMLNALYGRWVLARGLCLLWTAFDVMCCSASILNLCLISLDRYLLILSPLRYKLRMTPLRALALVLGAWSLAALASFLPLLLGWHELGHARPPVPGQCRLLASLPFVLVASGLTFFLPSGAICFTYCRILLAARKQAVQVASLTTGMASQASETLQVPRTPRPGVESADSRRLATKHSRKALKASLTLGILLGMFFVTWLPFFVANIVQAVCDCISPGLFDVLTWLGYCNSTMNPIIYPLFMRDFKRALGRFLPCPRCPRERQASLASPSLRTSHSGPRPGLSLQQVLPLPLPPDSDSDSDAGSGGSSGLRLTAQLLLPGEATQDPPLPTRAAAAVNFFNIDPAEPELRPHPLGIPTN

[11] = molecular target: T1, 5-hydroxytryptamine receptor 1D
[12] = molecular target: 5-hydroxytryptamine receptor 1E (Homo sapiens, UniProt P28566); test: Binding affinity for human 5-hydroxytryptamine 1E receptor
5-hydroxytryptamine receptor 1E, sequence (P28566 whole entry): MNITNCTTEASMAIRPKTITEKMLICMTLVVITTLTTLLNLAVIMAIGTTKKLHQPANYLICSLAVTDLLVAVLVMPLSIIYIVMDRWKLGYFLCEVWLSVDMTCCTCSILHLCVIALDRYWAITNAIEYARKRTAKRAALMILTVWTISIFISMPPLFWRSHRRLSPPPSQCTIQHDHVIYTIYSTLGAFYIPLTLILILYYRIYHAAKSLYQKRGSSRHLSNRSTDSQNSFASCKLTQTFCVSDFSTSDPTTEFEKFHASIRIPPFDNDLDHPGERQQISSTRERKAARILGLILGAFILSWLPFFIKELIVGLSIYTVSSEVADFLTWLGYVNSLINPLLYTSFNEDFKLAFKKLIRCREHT

[13] = molecular target: T5, 5-hydroxytryptamine receptor 1A (Homo sapiens) (UniProt P08908); test: Intrinsic activity for human 5-hydroxytryptamine 1A receptor in [35S]GTP-gamma-S, assay; […]; format: functional
T5 sequence (whole entry): T2 sequence (P08908 whole entry)
Procedure, shortened: (§3)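 [35S]GTPγS binding in recombinant cells with high receptor density expressing the human receptor. Ten-point half-log serial dilution gives the concentration–response. Intrinsic activity is expressed relative to the maximal response of the endogenous agonist 5-HT.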

[14] = molecular target: D(2) dopamine receptor (Homo sapiens, UniProt P14416); test: Binding affinity for human dopamine receptor D2
D(2) dopamine receptor, sequence (P14416 whole entry): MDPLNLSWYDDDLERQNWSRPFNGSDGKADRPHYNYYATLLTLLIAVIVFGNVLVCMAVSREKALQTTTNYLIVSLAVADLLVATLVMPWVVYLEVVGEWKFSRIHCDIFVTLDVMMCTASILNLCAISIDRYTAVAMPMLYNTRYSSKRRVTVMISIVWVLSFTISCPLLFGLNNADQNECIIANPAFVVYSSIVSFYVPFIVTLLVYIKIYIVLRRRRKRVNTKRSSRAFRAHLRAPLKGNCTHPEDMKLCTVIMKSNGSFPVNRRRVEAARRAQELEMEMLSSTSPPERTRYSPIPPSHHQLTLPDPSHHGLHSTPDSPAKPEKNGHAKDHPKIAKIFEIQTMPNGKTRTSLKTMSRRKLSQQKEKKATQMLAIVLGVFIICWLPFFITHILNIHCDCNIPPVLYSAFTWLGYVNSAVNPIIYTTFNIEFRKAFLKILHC

[15] = molecular target: T6, Alpha-1B adrenergic receptor (Homo sapiens, UniProt P35368); test: Binding affinity for human alpha-1B adrenergic receptor
T6 sequence (P35368 whole entry): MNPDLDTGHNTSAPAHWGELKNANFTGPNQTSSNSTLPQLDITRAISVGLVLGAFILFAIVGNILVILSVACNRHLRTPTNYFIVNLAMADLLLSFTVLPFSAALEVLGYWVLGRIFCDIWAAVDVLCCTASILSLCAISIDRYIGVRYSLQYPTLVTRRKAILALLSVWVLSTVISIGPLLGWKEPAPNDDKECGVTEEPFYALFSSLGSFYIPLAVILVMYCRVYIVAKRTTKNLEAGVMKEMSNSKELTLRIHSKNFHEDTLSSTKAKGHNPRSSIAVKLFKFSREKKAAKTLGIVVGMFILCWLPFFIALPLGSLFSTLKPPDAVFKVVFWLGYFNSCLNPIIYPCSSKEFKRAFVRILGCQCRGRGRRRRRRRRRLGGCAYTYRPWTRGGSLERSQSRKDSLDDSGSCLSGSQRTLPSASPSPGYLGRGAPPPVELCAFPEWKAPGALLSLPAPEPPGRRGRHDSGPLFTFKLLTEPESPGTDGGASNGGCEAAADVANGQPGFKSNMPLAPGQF

[16] = molecular target: T3, 5-hydroxytryptamine receptor 1B; test: Intrinsic activity for human 5-hydroxytryptamine 1B receptor in [35S]GTP-gamma-S, assay; format: functional; procedure, shortened: as §3
[17] = molecular target: 5-hydroxytryptamine receptor 4 (Homo sapiens, UniProt Q13639); test: Binding affinity for human 5-hydroxytryptamine 4 receptor
5-hydroxytryptamine receptor 4, sequence (Q13639 whole entry): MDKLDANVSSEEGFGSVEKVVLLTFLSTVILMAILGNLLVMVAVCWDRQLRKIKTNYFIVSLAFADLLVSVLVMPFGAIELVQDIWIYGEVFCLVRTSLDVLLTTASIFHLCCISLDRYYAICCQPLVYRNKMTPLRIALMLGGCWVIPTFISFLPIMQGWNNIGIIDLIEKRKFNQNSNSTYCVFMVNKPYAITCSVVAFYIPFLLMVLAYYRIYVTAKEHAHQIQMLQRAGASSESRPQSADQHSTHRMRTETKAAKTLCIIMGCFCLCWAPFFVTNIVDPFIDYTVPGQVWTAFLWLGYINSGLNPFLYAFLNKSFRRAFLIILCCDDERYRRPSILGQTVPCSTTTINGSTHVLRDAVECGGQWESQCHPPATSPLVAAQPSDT

[18] = molecular target: T7, D(4) dopamine receptor (Homo sapiens, UniProt P21917); test: Binding affinity for human dopamine receptor D4
T7 sequence (P21917 whole entry): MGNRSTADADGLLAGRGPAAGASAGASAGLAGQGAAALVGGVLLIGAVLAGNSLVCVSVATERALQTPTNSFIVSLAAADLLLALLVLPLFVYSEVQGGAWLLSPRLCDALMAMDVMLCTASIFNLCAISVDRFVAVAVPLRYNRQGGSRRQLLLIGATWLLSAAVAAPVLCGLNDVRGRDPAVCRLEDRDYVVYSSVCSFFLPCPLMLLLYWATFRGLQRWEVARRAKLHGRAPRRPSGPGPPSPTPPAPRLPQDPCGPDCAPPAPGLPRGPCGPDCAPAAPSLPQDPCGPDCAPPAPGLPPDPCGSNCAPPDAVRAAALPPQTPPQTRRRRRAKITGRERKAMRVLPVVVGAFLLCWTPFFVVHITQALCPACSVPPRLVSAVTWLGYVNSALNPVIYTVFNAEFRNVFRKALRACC

[19] = molecular target: 5-hydroxytryptamine receptor 7 (Homo sapiens, UniProt P34969); test: Binding affinity for human 5-hydroxytryptamine 7 receptor
5-hydroxytryptamine receptor 7, sequence (P34969 whole entry): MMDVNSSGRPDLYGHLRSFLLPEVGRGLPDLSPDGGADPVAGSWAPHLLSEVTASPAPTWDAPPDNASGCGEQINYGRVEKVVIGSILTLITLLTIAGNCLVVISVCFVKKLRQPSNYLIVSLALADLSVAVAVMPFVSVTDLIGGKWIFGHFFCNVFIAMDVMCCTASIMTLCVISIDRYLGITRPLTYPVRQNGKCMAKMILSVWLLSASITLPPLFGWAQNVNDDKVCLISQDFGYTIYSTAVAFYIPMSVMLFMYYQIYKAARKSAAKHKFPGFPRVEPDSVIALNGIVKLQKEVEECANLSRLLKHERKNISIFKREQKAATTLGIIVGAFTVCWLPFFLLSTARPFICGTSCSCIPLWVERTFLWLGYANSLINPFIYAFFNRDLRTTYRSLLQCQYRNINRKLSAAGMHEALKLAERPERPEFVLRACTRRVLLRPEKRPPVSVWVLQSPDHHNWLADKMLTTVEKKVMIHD

[20] = molecular target: D(3) dopamine receptor (Homo sapiens, UniProt P35462); test: Binding affinity for human dopamine receptor D3
[21] = molecular target: T8, 5-hydroxytryptamine receptor 2C (Homo sapiens, UniProt P28335); test: Binding affinity for human 5-hydroxytryptamine 2C receptor; procedure, shortened: as §2
T8 sequence (P28335 whole entry): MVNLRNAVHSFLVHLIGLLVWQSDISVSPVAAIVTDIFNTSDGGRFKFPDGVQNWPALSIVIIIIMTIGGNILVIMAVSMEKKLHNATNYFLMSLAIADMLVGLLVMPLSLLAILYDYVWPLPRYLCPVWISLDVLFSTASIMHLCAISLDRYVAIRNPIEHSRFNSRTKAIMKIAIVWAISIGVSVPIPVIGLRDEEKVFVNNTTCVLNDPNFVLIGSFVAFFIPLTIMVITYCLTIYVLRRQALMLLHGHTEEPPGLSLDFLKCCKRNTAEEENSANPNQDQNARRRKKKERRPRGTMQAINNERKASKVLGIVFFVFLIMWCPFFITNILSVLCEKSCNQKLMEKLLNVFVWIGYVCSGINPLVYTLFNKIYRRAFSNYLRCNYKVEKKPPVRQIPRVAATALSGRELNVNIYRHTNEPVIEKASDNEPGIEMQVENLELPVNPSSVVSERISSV

[22] = molecular target: 5-hydroxytryptamine receptor 2B (Homo sapiens, UniProt P41595); test: Binding affinity for human 5-hydroxytryptamine 2B receptor
5-hydroxytryptamine receptor 2B, sequence (P41595 whole entry): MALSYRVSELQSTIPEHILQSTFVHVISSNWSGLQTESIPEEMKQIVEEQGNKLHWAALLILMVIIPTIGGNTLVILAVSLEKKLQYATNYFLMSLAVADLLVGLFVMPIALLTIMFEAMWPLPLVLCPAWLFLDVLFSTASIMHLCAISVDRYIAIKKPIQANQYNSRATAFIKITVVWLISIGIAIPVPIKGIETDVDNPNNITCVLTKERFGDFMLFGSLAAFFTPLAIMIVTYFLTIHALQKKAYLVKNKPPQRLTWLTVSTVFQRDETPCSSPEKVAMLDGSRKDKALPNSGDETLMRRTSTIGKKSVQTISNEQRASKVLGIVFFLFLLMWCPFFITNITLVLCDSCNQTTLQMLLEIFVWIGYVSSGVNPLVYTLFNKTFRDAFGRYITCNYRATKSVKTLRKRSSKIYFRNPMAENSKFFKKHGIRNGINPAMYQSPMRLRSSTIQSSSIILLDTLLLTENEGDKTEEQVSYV

[23] = molecular target: T1, 5-hydroxytryptamine receptor 1D; test: Intrinsic activity for human 5-hydroxytryptamine 1D receptor in [35S]GTP-gamma-S, assay; format: functional; procedure, shortened: as §3
[24] = molecular target: T5, 5-hydroxytryptamine receptor 1A (Homo sapiens); test: Intrinsic activity for human 5-hydroxytryptamine 1A receptor in [35S]GTP-gamma-S, assay; format: functional; procedure, shortened: as §3
[25] = molecular target: T3, 5-hydroxytryptamine receptor 1B
[26] = molecular target: T5, 5-hydroxytryptamine receptor 1A (Homo sapiens)
[27] = molecular target: T1, 5-hydroxytryptamine receptor 1D; remark: listed apart in the source

T1 sequence (P28221 whole entry): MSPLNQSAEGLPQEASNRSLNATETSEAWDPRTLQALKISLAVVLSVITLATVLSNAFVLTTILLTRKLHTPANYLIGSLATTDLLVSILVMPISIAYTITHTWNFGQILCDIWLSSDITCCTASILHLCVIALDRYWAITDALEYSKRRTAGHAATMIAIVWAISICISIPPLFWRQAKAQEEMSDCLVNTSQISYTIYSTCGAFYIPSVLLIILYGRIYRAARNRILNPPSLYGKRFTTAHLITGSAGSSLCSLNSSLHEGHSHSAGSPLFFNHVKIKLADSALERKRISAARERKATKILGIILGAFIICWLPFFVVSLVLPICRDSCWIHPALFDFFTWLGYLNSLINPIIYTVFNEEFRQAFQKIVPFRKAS

Cc1ccc2c(OCCN3CCN(Cc4cccc5ncncc45)CC3)cccc2n1
Ki [1]: 2.51 nM
Ki [2]: 398 nM
Ki [3]: 316 nM
Selectivity [4]: 126

Cc1ccc2c(OCCN3CCN(Cc4ccc(Cl)c([N+](=O)[O-])c4)CC3)cccc2n1
Ki [1]: 5.01 nM
Ki [2]: 63.1 nM
Ki [3]: 200 nM
Ki [5]: 200 nM
Selectivity [4]: 40

Cc1ccc2c(OCCN3CCN(Cc4ccc(Cl)c(Cl)c4)CC3)cccc2n1
Ki [1]: 2510 nM
Ki [2]: > 10000 nM
Ki [3]: 2000 nM
Ki [5]: 501 nM
Selectivity [4]: 1

Cc1ccc2c(OCCN3CCN(Cc4cccc5cccnc45)CC3)cccc2n1
Ki [1]: 0.794 nM
Ki [6]: 2000 nM
Ki [7]: 3160 nM
Ki [8]: > 2510 nM
Ki [9]: 2000 nM
Ki [10]: > 10000 nM
IA [11]: 0
Ki [12]: > 10000 nM
IA [13]: 0
Ki [14]: 3160 nM
Ki [2]: 316 nM
Ki [15]: 1000 nM
Ki [3]: 200 nM
IA [16]: 0.3
Ki [17]: > 5010 nM
Ki [5]: 316 nM
Ki [18]: > 10000 nM
Ki [19]: 501 nM
Ki [20]: 1000 nM
Selectivity [4]: 251
Ki [21]: 3160 nM
Ki [22]: 1260 nM

Cc1ccc2c(OCCN3CCN(Cc4ccc(O)c([N+](=O)[O-])c4)CC3)cccc2n1
Ki [1]: 10 nM
Ki [2]: 794 nM
Ki [3]: 398 nM
Ki [5]: 1000 nM
Selectivity [4]: 40

Cc1ccc2c(OCCN3CCN(Cc4cccc5ncccc45)CC3)cccc2n1
Ki [1]: 2.51 nM
Ki [2]: 398 nM
Ki [3]: 251 nM
Selectivity [4]: 100

Cc1ccc2c(OCCN3CCN(Cc4ccc(F)c([N+](=O)[O-])c4)CC3)cccc2n1
Ki [1]: 7.94 nM
Ki [2]: 501 nM
Ki [3]: 251 nM
Ki [5]: 316 nM
Selectivity [4]: 32

Cc1ccc2c(OCCN3CCN(Cc4cc(Cl)ccc4Cl)CC3)cccc2n1
Ki [1]: 3.98 nM
Ki [2]: 79.4 nM
Ki [3]: 631 nM
Ki [5]: 1260 nM
Selectivity [4]: 158

Cc1ccc2c(OCCN3CCN(Cc4ccc(C)c([N+](=O)[O-])c4)CC3)cccc2n1
Ki [1]: 2 nM
Ki [2]: 39.8 nM
Ki [3]: 79.4 nM
Ki [5]: 50.1 nM
Selectivity [4]: 40

Cc1ccc2c(OCCN3CCN(Cc4cccc5cc[nH]c45)CC3)cccc2n1
Ki [1]: 3.16 nM
IA [23]: 0.5
IA [13]: 0
Ki [2]: 398 nM
Ki [3]: 398 nM
IA [16]: 0.1
Ki [5]: 398 nM
Selectivity [4]: 126

CN1CCN(c2cc3c(cc2Cl)CCN3C(=O)Nc2ccc(-c3ccncc3)c3ccccc23)CC1
IA [24]: 0.44

Cc1ccc2c(OCCN3CCN(Cc4c(Cl)cccc4Cl)CC3)cccc2n1
Ki [1]: > 10000 nM
Ki [2]: > 10000 nM
Ki [3]: > 10000 nM
Ki [5]: 1260 nM

Cc1ccc2c(OCCN3CCN(Cc4ccc5[nH]ccc5c4)CC3)cccc2n1
Ki [1]: 3.16 nM
Ki [2]: 1000 nM
Ki [3]: 158 nM
Selectivity [4]: 50

Cc1ccc2c(OCCN3CCN(Cc4ccc5c(c4)NC(=O)CO5)CC3)cccc2n1
Ki [1]: 10 nM
Ki [2]: 63.1 nM
Ki [3]: 100 nM
Ki [5]: 25.1 nM
Selectivity [4]: 10

NCCc1c[nH]c2ccc(O)cc12
IA [25]: 1
IA [26]: 1
IA [27]: 1

COc1ccc(CN2CCN(CCOc3cccc4nc(C)ccc34)CC2)cc1[N+](=O)[O-]
Ki [1]: 20 nM
Ki [2]: 398 nM
Ki [3]: 316 nM
Selectivity [4]: 16

Cc1ccc2c(OCCN3CCN(Cc4ccc(O)c(N)c4)CC3)cccc2n1
Ki [1]: 1.58 nM
Ki [2]: > 1260 nM
Ki [3]: 251 nM
Selectivity [4]: 158

Cc1ccc2c(OCCN3CCC(Cc4ccc5c(c4)NC(=O)CO5)CC3)cccc2n1
Ki [1]: 1.58 nM

Cc1ccc2c(OCCN3CCN(Cc4cccc5[nH]cnc45)CC3)cccc2n1
Ki [1]: 0.251 nM
IA [23]: 0.5
IA [13]: 0
Ki [2]: 158 nM
Ki [3]: 63.1 nM
IA [16]: 0.3
Ki [5]: 794 nM
Selectivity [4]: 251

COc1ccc(NC(=O)c2ccc(-c3ccc(-c4noc(C)n4)cc3C)cc2)cc1N1CCN(C)CC1
IA [23]: 0.86
IA [16]: 0.47
